Like-named read-outs stand apart in the source and are kept apart here.
Columns and labels:
[1] = system: T. gondii type II Prugniaud strain; assay: Bradyzoite differentiation, SRS9/P36 expression by IFA; format: cell-based, Toxoplasma gondii
[2] = system: histone H4 acetylation in T. gondii TgHDAC3^T99I resistant line; assay: Immunoblot of histone acetylation in extracellular tachyzoites; format: cell-based, Toxoplasma gondii; conditions: 20 nM FR235222, immunoblot
[3] = system: histone H4 acetylation in T. gondii RH WT; assay: as above; format: cell-based, Toxoplasma gondii
[4] = system: 20.m00351 mRNA, T. gondii type II Prugniaud strain; assay: Semiquantitative RT-PCR of 20.m00351 mRNA; format: cell-based, Toxoplasma gondii; conditions: 40 nM FR235222 for 3 d, n = 3
HFFs = assay: Mammalian host cell proliferation; format: cell-based, human; conditions: in vitro, parasites versus HFF cells
P. falciparum = assay: Antimalarial activity in vitro, P. falciparum intraerythrocytic growth; format: cell-based, Plasmodium falciparum; conditions: 3D7 chloroquine sensitive, Dd2 chloroquine resistant, Fig. 1 C, n = 4
Procedure, shortened: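 Drug exposure: 48 h for asynchronous 3D7 and Dd2 cultures, 20 h for plasmion-enriched 3D7 schizonts. Growth was read by […] incorporation, and EC50 was derived by nonlinear regression.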

N. caninum = N. caninum growth in HFF monolayer; format: cell-based, Neospora caninum; conditions: read-out: EC50 (nM ± SD), mean ± SD
T. gondii RH M190D4 = assay: T. gondii growth in HFF monolayer, [3H]uracil incorporation; format: cell-based, Toxoplasma gondii
Procedure, shortened: (§1)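 Confluent human fibroblasts infected with tachyzoites with or without test compound. After 72 h, washed and pulsed with [3H]uracil for 4 h, then washed and solubilized. Acid-precipitable radioactivity counted by liquid scintillation. EC50 by nonlinear regression.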

T. gondii RH WT [5] = assay: Immunofluorescence of intracellular T. gondii; format: cell-based, Toxoplasma gondii; conditions: IFA, 24 h, 40 nM FR235222, 1 µM pyrimethamine
Procedure, shortened: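 Confluent HFF monolayers infected with RH tachyzoites with 40 nM test compound, 0.1% DMSO or 1 µM pyrimethamine for 24 h. Fixed/permeabilized 20 min (3% formaldehyde, 0.2% Triton X-100) and blocked with 5% FBS/5% goat serum. Stained with anti-AcH4 antiserum and anti-IMC1 monoclonal (1:1,000), Alexa 568/488 secondaries, and Hoechst 33258 for DNA.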

[6] = system: histone H4 acetylation in T. gondii TgHDAC3^T99A resistant line; assay: Immunoblot of histone acetylation in extracellular tachyzoites; format: cell-based, Toxoplasma gondii; conditions: 20 nM FR235222, immunoblot
T. gondii RH WT [7] = assay: T. gondii growth in HFF monolayer, [3H]uracil incorporation; format: cell-based; conditions: Toxoplasma gondii
Procedure, shortened: as §1

T. gondii Prugniaud = assay: as above; format: cell-based; conditions: Toxoplasma gondii, read-out: EC50 (nM ± SD)
Procedure, shortened: as §1

[8] = read-out: EC50 (nM ± SD), T. gondii RH M190D4 (FR235222-resistant mutant, TgHDAC3 T99A) in HFF monolayer, [3H]uracil incorporation, mean ± SD
[9] = read-out: EC50, T. gondii intracellular growth

Compound: FR235222
- parasitic vacuoles expressing SRS9/P36 ([1]; 40 nM FR235222, 2–3 d, IFA with anti-P36, n = 2): ~80%
- change of AcH4 signals [2]: remained unchanged
- increase of AcH4 signals ([3]; WT, 20 nM FR235222, immunoblot): approximately eightfold
- increase of AcH4 signals ([3]; extracellular tachyzoites incubated with drug 4 h, immunoblot): approximately eightfold
- acetylation of histones H2B (K12 and K15) and H3K9 ([3]; immunoblot, FR235222 treatment (Fig. S2)): not affected
- 20.m00351 mRNA levels [4]: accumulated
- sensitivity of parasites relative to HFF cells (HFFs): ~10 times
- comparison of EC50s on clones 3D7 and Dd2 (P. falciparum): equivalent
- EC50 (N. caninum): 8 ± 2 nM
- EC50 (T. gondii RH M190D4; [8]): 62 ± 5 nM
- AcH4 signals in nuclei of treated parasites versus DMSO control (T. gondii RH WT [5]): higher
- increase of AcH4 signals [6]: approximately threefold

Compound: CCC(=O)CCCCC[C@@H]1NC(=O)[C@H]2CCCCN2C(=O)[C@H]([C@@H](C)CC)NC(=O)[C@H](Cc2cn(OC)c3ccccc23)NC1=O [Apicidin, apicidin]
- EC50 (T. gondii RH M190D4; [8]): 67 ± 16 nM

Compound: O=C(CCCCCN1C(=O)c2cccc3cccc(c23)C1=O)NO [Scriptaid]
- EC50 (T. gondii RH WT [7]; [9]): 400 nM

Compound: CCc1nc(N)nc(N)c1-c1ccc(Cl)cc1 [Pyrimethamine, pyrimethamine]
- induction of SRS9/P36 ([1]; 1 µM pyrimethamine, 2–3 d, IFA with anti-P36): very weak induction
- EC50 (T. gondii Prugniaud): 195 ± 1 nM
- EC50 (T. gondii RH WT [7]; read-out: EC50 (nM ± SD), SD): 285 ± 61 nM
- EC50 (T. gondii RH WT [7]; [9]): 300 nM
- EC50 (T. gondii RH M190D4; Toxoplasma gondii, read-out: EC50 (nM ± SD)): 300 ± 11 nM
- AcH4 signals in nuclei of treated parasites versus DMSO control (T. gondii RH WT [5]): not observed

— PMC2715132 (The Journal of Experimental Medicine, 2009)
